Test [1] has as its target E3 ubiquitin-protein ligase XIAP (Homo sapiens) (UniProt P98170). Description: Induction of XIAP degradation in human MM1.S cells at 100 nM incubated for 3 hrs by diaPASEF-based analysis. It counts as cell-based. The method in brief: (§1)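 MM.1S cells exposed to DMSO or 0.1 μM compound for 3 h, then washed with PBS and snap-frozen. Lysed in 8 M urea/EPPS pH 8.5 buffer. 50 μg protein reduced, alkylated, precipitated, then digested with LysC and trypsin. Analysed by diaPASEF on timsTOF Pro2. Missing values imputed from a Gaussian distribution; log2 fold change versus DMSO with limma statistics.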

The target of test [2] is Baculoviral IAP repeat-containing protein 2 (Homo sapiens) (UniProt Q13490). Description: Induction of cIAP1 degradation in human MM1.S cells at 100 nM incubated for 3 hrs by diaPASEF-based analysis. It counts as cell-based. The method, boiled down: as §1
Chain of Baculoviral IAP repeat-containing protein 2 (Homo sapiens) (Q13490 whole entry): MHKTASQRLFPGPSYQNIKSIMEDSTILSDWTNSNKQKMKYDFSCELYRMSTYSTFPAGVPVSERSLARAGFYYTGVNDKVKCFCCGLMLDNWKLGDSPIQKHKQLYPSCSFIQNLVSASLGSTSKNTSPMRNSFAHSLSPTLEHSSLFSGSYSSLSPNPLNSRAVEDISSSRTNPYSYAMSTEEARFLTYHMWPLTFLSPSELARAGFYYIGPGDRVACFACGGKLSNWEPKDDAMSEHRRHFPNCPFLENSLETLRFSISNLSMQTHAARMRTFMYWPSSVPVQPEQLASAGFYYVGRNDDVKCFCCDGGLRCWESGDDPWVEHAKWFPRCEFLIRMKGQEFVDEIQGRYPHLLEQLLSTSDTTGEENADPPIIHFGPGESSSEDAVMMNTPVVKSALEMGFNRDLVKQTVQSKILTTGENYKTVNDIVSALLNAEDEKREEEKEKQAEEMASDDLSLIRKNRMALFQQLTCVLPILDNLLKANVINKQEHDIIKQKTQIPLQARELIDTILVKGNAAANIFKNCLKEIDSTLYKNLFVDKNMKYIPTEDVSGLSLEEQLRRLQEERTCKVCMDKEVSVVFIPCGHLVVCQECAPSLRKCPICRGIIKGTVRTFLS

Activity calls are given as the source filed them. The rule behind the calls is not given here.

Chain of E3 ubiquitin-protein ligase XIAP (Homo sapiens) (P98170 whole entry): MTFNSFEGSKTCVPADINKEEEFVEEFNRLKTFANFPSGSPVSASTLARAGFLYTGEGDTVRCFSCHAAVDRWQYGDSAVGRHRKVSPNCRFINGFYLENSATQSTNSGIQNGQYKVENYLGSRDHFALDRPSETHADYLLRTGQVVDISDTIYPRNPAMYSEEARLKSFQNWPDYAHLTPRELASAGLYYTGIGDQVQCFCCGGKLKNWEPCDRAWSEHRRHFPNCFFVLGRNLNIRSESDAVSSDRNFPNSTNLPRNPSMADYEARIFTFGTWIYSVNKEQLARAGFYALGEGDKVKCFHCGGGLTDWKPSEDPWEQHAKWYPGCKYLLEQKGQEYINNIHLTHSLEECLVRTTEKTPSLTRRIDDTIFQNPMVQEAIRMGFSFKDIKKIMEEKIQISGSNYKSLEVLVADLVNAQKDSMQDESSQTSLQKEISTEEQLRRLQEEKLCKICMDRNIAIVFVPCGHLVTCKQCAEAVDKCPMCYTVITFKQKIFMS

As to `CN[C@@H](C)C(=O)N[C@@H](C(=O)N1CCC[C@H]1C(=O)N[C@@H]1c2ccccc2C[C@@H]1OCC#CC#CCO[C@H]1Cc2ccccc2[C@H]1NC(=O)[C@@H]1CCCN1C(=O)[C@H](NC(=O)[C@H](C)NC)C1CCCCC1)C1CCCCC1`, in test [1], the outcome was inactive. Moreover, the outcome in test [2] was Active.

(Values after ChEMBL document CHEMBL5338733, “Heterobifunctional Ligase Recruiters Enable pan-Degradation of Inhibitor of Apoptosis Proteins” (J Med Chem, 2023).)
